Data set [1] relates to Splenocyte. The data set can be described thus: Immunomodulatory activity in C57BL/6 mouse splenocytes assessed as increase in CD4+/CD8+ cells ratio at 3 uM incubated for 24 hrs by flow cytometric analysis. It is filed as functional, cell-based. Summed up: (§1)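 C57BL/6 splenocytes given compounds at 3 μM for 24 h under Con A-induced activation, with Con A (5 μg/mL) as positive control. Cells were stained with PE-CD3, FITC-CD4 and Percp/cy5.5-CD8. CD3+, CD4+ and CD8+ percentages were measured by flow cytometry, and the CD4+/CD8+ ratio was derived from them. Values are mean ± SD, n = 3.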
In general terms: Flow cytometry measures light scatter and fluorescence of single cells or particles in a stream.

The test system of data set [2] is Splenocyte. Briefly: Immunomodulatory activity in C57BL/6 mouse splenocytes assessed as induction of CD3+ T cells proliferation at 3 uM incubated for 24 hrs by flow cytometric analysis. The class given is functional, cell-based. In short, it runs like this: as §1
Data set [3] has as its system Splenocyte. Briefly: Cytotoxicity in C57BL/6 mouse splenocytes assessed as effect on cell viability at 3 uM by FACScan flow cytometry. It is filed as cell-based. Summed up:
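Splenocytes at 2 × 10^6 cell/mL from C57BL/6 mice exposed to compounds at 3 μM for 24 h, with Con A (5 μg/mL) as positive control. Cells were then collected, washed in PBS and read at once by flow cytometry for apoptosis.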

Data set [4] has as its system Splenocyte. The data set can be described thus: Immunomodulatory activity in C57BL/6 mouse splenocytes assessed as reduction in CD4+/CD8+ cells ratio at 3 uM incubated for 24 hrs by flow cytometric analysis. It is filed as functional, cell-based. Summed up:
as §1

Active and inactive are the calls of the source. The rule behind the calls is not given here.

Consider `CC(=O)O[C@H]1C/C(C)=C/CC/C(C)=C/C(=O)C[C@@]23C(=O)O[C@@H]([C@@H]1C(C)C)[C@@H]2CC(C)=C1CCC2=CCC[C@@](C)(OC2=O)[C@@H](O)CC/C(C)=C/[C@@H]13`, for which the result in data set [1] and in data set [2] was Active. Also, the Activity entry in data set [3] was “Non-Toxic”.
For the molecule `CC(=O)O[C@H]1C/C(C)=C/CC/C(C)=C\C(=O)C[C@@]23C(=O)O[C@@H]([C@@H]1C(C)C)[C@@H]2CC(C)=C1CCC2=CCC[C@@](C)(OC2=O)[C@@H](O)CC/C(C)=C/[C@@H]13`, the Activity result in data set [3] is on record as “Non-Toxic”.
On to `CC(=O)O[C@H]1C/C(C)=C/CC[C@H](C)CC(=O)C[C@@]23C(=O)O[C@@H]([C@@H]1C(C)C)[C@@H]2CC(C)=C1CCC2=CCC[C@@](C)(OC2=O)[C@@H](O)CC/C(C)=C\[C@@H]13`, for which the Activity entry in data set [3] was “Non-Toxic”.
On to `CC1=C2CCC3=CCC[C@@](C)(OC3=O)[C@@H](O)CC/C(C)=C/[C@@H]2[C@]23CC(=O)C[C@@H](C)CC/C=C(\C)CC(=O)[C@@H](C(C)C)[C@H](OC2=O)[C@@H]3C1`, for which, in data set [3], the Activity result is on record as “Non-Toxic”.
Consider `CC(=O)O[C@H]1C/C(C)=C/CC/C(C)=C\C(=O)C[C@@]23C(=O)O[C@@H]([C@@H]1C(C)C)[C@@H]2CC(C)=C1CCC2=CCC[C@@](C)(OC2=O)[C@@H](O)CC/C(C)=C\[C@@H]13`, for which the Activity entry in data set [3] is recorded as “Non-Toxic”. Also, the result in data set [4] was Active.
As for `CC(=O)O[C@H]1C/C(C)=C/CC[C@H](C)CC(=O)C[C@@]23C(=O)O[C@@H]([C@@H]1C(C)C)[C@@H]2CC(C)=C1CCC2=CCC[C@@](C)(OC2=O)[C@@H](O)CC/C(C)=C/[C@@H]13`, the outcome in data set [1] was Active. For the same molecule, in data set [3], the Activity result is reported as “Non-Toxic”.
`CC(=O)O[C@H]1C/C(C)=C/C/C=C(/C)CC(=O)C[C@@]23C(=O)O[C@@H]([C@@H]1C(C)C)[C@@H]2CC(C)=C1CCC2=CCC[C@@](C)(OC2=O)[C@@H](O)CC/C(C)=C/[C@@H]13`: the outcome in data set [2] was Active. In data set [3], the Activity entry was “Non-Toxic”.
